Experimental data from ChEMBL document CHEMBL1781927, “Highly selective c-Jun N-terminal kinase (JNK) 3 inhibitors with in vitro CNS-like pharmacokinetic properties II. Central core replacement” (Bioorg Med Chem Lett, 2011).
≈ marks a conversion by molar mass, not a printed value.

Key:
[1] = molecular target: PI3-kinase p110-alpha/p85-alpha (Homo sapiens) (UniProt P27986+P42336); assay: Inhibition of PIK3CA/PIK3R1 at 10 uM; format: protein-complex assay
[2] = molecular target: RAC-alpha serine/threonine-protein kinase (Homo sapiens) (UniProt P31749); assay: Inhibition of AKT1 at 10 uM
[3] = Selectivity ratio of IC50 for JNK1 to IC50 for JNK3
[4] = molecular target: Mitogen-activated protein kinase 8 (Homo sapiens, UniProt P45983); assay: Inhibition of JNK1 by TR-FRET assay
How it was run: (§1)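 IC50s were determined at a single fixed ATP concentration, and each value is the mean of at least three independent experiments.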

[5] = Metabolic stability in human liver microsomes assessed as compound remaining after 60 mins in presence of UDPGA; format: ADME, Microsome; conditions: read-out: Stability
[6] = Efflux ratio, permeability from apical to basolateral side to basolateral to apical side in MDR1 expressing MDCK2 cells at 5 uM after 120 mins; format: ADME, cell-based, Canis lupus familiaris; conditions: dog, mdck-ii, 2 h
[7] = molecular target: Tyrosine-protein kinase JAK1 (Homo sapiens) (UniProt P23458); assay: Inhibition of JAK1 at 10 uM
[8] = molecular target: Leucine-rich repeat serine/threonine-protein kinase 2 (Homo sapiens) (UniProt Q5S007); assay: Inhibition of LRRK2 at 10 uM
[9] = molecular target: Cyclin-dependent kinase 5/CDK5 activator 1 (Homo sapiens) (UniProt Q00535+Q15078); assay: Inhibition of CDK5/p25 at 10 uM; format: protein-complex assay
[10] = molecular target: Cyclin-dependent kinase 1/cyclin B1 (Homo sapiens) (UniProt P06493+P14635); assay: Inhibition of CDK1/cyclin B at 10 uM; format: protein-complex assay
[11] = molecular target: Tyrosine-protein kinase Lck (Homo sapiens) (UniProt P06239); assay: Inhibition of LCK at 10 uM
[12] = molecular target: Receptor-interacting serine/threonine-protein kinase 2 (Homo sapiens) (UniProt O43353); assay: Inhibition of RIPK2 at 10 uM
[13] = molecular target: Serine/threonine-protein kinase PLK2 (Homo sapiens) (UniProt Q9NYY3); assay: Inhibition of PLK2 at 10 uM
[14] = molecular target: Mitogen-activated protein kinase 9 (Homo sapiens, UniProt P45984); assay: Inhibition of JNK2 by TR-FRET assay; how it was run: as §1
[15] = molecular target: Receptor tyrosine-protein kinase erbB-4 (Homo sapiens) (UniProt Q15303); assay: Inhibition of ERBB4 at 10 uM
[16] = Solubility of the compound; format: physicochemical
[17] = molecular target: Glycogen synthase kinase-3 beta (Homo sapiens) (UniProt P49841); assay: Inhibition of GSK3B at 10 uM
[18] = molecular target: T1, Mitogen-activated protein kinase 10 (Homo sapiens, UniProt P53779); assay: Inhibition of MAPK10 at 10 uM
[19] = molecular target: RAF proto-oncogene serine/threonine-protein kinase (Homo sapiens) (UniProt P04049); assay: Inhibition of RAF1 at 10 uM
[20] = Oxidative metabolic stability in mouse liver microsomes assessed as compound remaining after 30 mins; format: ADME, Microsome; conditions: read-out: Stability
How it was run: (§2)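 Liver microsomes, mouse or human, were incubated with the compound for 30 min under oxidative conditions. The read-out is the percent of parent compound remaining.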

[21] = molecular target: cAMP-dependent protein kinase catalytic subunit alpha (Homo sapiens) (UniProt P17612); assay: Inhibition of PKACA at 10 uM
[22] = molecular target: Dual specificity tyrosine-phosphorylation-regulated kinase 1B (Homo sapiens) (UniProt Q9Y463); assay: Inhibition of DYRK1B at 10 uM
[23] = molecular target: Platelet-derived growth factor receptor alpha (Homo sapiens) (UniProt P16234); assay: Inhibition of PDGFRA at 10 uM
[24] = molecular target: Tyrosine-protein kinase SYK (Homo sapiens) (UniProt P43405); assay: Inhibition of SYK at 10 uM
[25] = Oxidative metabolic stability in human liver microsomes assessed as compound remaining after 30 mins; format: ADME, Microsome; conditions: read-out: Stability; how it was run: as §2
[26] = molecular target: Dual specificity protein kinase CLK1 (Homo sapiens) (UniProt P49759); assay: Inhibition of CLK1 at 10 uM
[27] = molecular target: Calcium/calmodulin-dependent protein kinase type II subunit alpha (Homo sapiens) (UniProt Q9UQM7); assay: Inhibition of CAMK2A at 10 uM
[28] = molecular target: Proto-oncogene tyrosine-protein kinase receptor Ret (Homo sapiens) (UniProt P07949); assay: Inhibition of RET at 10 uM
[29] = molecular target: Rho-associated protein kinase 2 (Homo sapiens) (UniProt O75116); assay: Inhibition of ROCK2 at 10 uM
[30] = molecular target: Macrophage colony-stimulating factor 1 receptor (Homo sapiens) (UniProt P07333); assay: Inhibition of CSF1R at 10 uM
[31] = Metabolic stability in mouse liver microsomes assessed as compound remaining after 60 mins in presence of UDPGA; format: ADME, Microsome; conditions: read-out: Stability
[32] = molecular target: Serine/threonine-protein kinase 3 (Homo sapiens) (UniProt Q13188); assay: Inhibition of STK3 at 10 uM
[33] = molecular target: Protein-tyrosine kinase 2-beta (Homo sapiens) (UniProt Q14289); assay: Inhibition of PTK2B at 10 uM
[34] = molecular target: Mitogen-activated protein kinase 1 (Homo sapiens) (UniProt P28482); assay: Inhibition of MAPK1 at 10 uM
[35] = molecular target: T1, Mitogen-activated protein kinase 10; assay: Inhibition of JNK3 by TR-FRET assay; how it was run: as §1
[36] = molecular target: Serine/threonine-protein kinase PLK3 (Homo sapiens) (UniProt Q9H4B4); assay: Inhibition of PLK3 at 10 uM
[37] = molecular target: Cyclin-dependent kinase 2/cyclin A (Homo sapiens) (UniProt P24941+P20248+P78396); assay: Inhibition of CDK2/cyclin A at 10 uM; format: protein-complex assay
[38] = molecular target: Serine/threonine-protein kinase MARK2 (Homo sapiens) (UniProt Q7KZI7); assay: Inhibition of MARK2 at 10 uM
[39] = molecular target: Dual specificity protein kinase TTK (Homo sapiens) (UniProt P33981); assay: Inhibition of TTK at 10 uM
[40] = molecular target: Serine/threonine-protein kinase Chk1 (Homo sapiens) (UniProt O14757); assay: Inhibition of CHEK1 at 10 uM
[41] = molecular target: Serine/threonine-protein kinase PAK 4 (Homo sapiens) (UniProt O96013); assay: Inhibition of PAK4 at 10 uM
[42] = molecular target: Serine/threonine-protein kinase PLK1 (Homo sapiens) (UniProt P53350); assay: Inhibition of PLK1 at 10 uM
[43] = molecular target: Receptor-type tyrosine-protein kinase FLT3 (Homo sapiens) (UniProt P36888); assay: Inhibition of FLT3 at 10 uM
[44] = molecular target: Protein kinase C beta type (Homo sapiens) (UniProt P05771); assay: Inhibition of PRKCB1 at 10 uM
[45] = molecular target: Serine/threonine-protein kinase 16 (Homo sapiens) (UniProt O75716); assay: Inhibition of STK16 at 10 uM
[46] = molecular target: Tyrosine-protein kinase ABL1 (Homo sapiens) (UniProt P00519); assay: Inhibition of ABL1 at 10 uM
[47] = molecular target: Insulin receptor (Homo sapiens) (UniProt P06213); assay: Inhibition of INSR at 10 uM

T1 sequence (P53779 whole entry): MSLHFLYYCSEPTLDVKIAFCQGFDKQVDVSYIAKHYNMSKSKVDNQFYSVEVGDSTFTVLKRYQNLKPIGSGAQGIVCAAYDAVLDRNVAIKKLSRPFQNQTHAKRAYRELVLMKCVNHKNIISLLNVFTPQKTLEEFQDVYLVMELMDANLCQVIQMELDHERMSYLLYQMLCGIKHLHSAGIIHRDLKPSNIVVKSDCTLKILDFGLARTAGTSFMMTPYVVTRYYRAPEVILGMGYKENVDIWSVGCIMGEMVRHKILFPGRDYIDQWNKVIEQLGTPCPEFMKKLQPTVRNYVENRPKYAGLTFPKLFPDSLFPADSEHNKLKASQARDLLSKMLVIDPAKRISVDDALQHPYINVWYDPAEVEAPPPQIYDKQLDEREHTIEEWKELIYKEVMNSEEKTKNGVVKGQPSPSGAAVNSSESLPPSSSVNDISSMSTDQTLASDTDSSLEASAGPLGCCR
Sequence of Receptor-type tyrosine-protein kinase FLT3 (Homo sapiens) (P36888 whole entry): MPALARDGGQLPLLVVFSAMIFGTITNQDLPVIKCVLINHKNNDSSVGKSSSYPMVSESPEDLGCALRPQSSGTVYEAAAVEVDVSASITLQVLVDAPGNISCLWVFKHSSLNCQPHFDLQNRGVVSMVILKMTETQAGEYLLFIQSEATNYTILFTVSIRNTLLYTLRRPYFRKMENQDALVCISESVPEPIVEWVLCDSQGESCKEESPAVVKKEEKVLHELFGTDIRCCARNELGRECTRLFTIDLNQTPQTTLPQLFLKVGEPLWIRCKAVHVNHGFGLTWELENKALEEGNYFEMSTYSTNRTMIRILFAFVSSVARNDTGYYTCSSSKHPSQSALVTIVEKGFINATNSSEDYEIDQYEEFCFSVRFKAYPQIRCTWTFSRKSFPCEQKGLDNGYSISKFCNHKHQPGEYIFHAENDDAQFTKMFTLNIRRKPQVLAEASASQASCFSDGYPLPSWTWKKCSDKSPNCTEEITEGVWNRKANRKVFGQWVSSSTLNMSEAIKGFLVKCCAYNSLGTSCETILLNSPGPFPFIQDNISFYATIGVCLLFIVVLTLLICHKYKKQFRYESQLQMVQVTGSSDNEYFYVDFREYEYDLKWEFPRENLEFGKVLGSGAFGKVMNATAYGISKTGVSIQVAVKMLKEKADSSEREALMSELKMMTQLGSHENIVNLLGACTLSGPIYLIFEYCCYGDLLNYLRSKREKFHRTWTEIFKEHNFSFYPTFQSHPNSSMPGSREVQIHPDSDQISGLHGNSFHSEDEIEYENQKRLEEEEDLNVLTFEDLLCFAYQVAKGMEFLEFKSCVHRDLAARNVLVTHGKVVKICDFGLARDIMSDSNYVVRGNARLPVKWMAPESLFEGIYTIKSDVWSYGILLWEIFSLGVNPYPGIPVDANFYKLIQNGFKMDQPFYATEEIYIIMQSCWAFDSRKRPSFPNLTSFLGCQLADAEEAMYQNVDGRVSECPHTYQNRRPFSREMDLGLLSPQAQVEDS
Sequence of Serine/threonine-protein kinase PAK 4 (Homo sapiens) (O96013 whole entry, looked up): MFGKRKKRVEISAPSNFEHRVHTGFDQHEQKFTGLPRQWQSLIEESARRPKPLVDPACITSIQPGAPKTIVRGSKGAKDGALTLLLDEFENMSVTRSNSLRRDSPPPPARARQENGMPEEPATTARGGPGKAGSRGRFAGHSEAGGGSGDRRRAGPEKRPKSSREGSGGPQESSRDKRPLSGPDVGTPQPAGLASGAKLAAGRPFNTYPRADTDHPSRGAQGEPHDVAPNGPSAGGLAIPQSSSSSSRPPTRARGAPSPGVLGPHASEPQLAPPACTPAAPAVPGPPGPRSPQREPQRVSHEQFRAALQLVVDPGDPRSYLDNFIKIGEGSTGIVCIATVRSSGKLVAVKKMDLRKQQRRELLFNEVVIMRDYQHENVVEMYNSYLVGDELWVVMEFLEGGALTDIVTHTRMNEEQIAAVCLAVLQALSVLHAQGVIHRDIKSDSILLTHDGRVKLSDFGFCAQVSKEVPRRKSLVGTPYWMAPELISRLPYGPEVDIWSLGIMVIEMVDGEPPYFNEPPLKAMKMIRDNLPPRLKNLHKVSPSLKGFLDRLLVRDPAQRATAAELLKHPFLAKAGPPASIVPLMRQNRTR
Sequence of Mitogen-activated protein kinase 9 (P45984 whole entry): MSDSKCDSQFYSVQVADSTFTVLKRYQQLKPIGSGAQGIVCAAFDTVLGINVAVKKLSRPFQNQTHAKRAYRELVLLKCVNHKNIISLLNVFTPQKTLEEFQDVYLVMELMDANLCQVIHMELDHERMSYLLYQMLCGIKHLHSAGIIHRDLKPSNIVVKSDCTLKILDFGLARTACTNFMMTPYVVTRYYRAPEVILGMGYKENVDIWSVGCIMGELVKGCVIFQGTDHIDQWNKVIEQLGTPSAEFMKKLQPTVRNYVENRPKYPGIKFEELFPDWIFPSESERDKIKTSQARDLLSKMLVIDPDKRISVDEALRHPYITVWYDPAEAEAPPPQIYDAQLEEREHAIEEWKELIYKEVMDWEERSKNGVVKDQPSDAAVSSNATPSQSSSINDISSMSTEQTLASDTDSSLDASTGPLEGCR
Sequence of Receptor-interacting serine/threonine-protein kinase 2 (Homo sapiens) (O43353 whole entry): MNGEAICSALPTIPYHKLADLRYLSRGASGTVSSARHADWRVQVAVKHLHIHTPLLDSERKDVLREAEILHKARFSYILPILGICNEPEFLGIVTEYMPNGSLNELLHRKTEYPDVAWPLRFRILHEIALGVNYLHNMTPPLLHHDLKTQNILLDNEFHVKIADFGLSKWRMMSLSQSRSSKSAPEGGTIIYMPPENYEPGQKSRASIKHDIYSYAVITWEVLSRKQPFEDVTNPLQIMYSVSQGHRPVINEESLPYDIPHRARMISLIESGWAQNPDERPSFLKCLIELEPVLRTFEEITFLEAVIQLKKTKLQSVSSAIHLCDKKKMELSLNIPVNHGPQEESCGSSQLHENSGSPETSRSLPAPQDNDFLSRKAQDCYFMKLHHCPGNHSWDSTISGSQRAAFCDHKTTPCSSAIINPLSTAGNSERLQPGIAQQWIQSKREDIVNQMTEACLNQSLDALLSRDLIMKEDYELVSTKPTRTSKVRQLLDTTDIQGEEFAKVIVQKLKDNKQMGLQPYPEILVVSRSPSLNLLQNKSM
Sequence of Tyrosine-protein kinase Lck (Homo sapiens) (P06239 2-509 limits assumed): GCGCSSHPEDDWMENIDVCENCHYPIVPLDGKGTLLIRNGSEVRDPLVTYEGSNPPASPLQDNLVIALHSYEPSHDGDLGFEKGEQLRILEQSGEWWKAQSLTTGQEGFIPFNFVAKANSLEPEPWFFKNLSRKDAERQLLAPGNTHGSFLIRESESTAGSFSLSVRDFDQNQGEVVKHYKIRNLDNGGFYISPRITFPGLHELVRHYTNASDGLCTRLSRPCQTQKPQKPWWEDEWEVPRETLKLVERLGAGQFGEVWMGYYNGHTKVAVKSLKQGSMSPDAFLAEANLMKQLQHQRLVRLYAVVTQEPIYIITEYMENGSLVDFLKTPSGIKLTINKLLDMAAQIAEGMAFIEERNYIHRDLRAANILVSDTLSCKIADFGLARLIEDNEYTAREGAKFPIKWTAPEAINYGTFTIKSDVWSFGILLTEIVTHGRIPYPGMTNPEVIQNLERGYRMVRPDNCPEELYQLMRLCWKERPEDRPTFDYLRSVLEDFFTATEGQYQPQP
Sequence of Protein-tyrosine kinase 2-beta (Homo sapiens) (Q14289 whole entry, looked up): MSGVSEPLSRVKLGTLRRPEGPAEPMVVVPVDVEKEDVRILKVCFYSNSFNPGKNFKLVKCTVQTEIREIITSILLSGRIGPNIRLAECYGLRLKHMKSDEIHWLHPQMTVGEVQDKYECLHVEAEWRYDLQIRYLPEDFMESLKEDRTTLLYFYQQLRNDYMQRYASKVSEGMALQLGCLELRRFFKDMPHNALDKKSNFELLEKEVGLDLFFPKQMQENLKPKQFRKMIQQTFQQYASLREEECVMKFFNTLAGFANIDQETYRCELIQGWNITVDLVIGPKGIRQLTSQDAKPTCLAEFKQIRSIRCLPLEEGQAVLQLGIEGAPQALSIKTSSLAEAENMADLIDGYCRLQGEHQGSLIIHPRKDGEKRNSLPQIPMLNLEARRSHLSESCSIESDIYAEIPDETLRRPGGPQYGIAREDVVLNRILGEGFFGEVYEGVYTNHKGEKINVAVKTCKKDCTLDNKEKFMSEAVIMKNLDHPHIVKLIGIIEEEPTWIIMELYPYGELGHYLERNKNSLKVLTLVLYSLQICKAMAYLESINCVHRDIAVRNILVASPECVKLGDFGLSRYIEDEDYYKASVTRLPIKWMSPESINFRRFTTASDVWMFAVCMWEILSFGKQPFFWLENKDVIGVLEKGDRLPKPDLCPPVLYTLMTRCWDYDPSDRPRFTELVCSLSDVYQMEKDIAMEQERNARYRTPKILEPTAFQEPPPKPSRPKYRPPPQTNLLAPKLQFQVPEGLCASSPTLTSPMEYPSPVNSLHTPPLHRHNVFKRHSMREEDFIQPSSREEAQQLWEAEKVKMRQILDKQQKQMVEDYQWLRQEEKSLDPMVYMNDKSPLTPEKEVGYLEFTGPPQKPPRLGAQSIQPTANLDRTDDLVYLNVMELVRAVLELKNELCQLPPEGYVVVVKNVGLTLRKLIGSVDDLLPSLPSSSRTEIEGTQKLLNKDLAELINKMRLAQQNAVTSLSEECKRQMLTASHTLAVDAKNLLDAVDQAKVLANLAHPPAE
Sequence of Glycogen synthase kinase-3 beta (Homo sapiens) (P49841 whole entry, looked up): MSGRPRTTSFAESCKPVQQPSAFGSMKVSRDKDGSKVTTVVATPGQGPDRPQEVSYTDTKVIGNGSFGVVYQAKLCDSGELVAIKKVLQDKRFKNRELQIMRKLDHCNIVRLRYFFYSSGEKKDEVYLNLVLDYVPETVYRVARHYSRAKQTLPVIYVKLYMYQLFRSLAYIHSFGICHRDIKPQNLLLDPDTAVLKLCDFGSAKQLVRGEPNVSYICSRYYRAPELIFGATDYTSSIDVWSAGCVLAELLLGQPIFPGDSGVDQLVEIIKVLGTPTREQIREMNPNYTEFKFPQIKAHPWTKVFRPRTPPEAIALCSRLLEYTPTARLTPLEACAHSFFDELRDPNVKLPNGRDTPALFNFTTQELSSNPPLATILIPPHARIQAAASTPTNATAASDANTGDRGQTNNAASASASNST

SMILES: S=c1[nH]nc(-c2ccncc2)n1-c1ccc2ccccc2c1
- inhibition [1]: 42%
- inhibition [2]: 1%
- Ratio IC50 [3]: > 10
- IC50 [4]: 12.5 µM
- remaining at 1 h [5]: 8%
- Ratio [6]: 1.12
- inhibition [7]: 0%
- inhibition [8]: 13%
- inhibition [9]: 19%
- inhibition [10]: 3%
- inhibition [11]: 0%
- inhibition [12]: 4%
- inhibition [13]: 73%
- IC50 [14]: 2.98 µM
- inhibition [15]: 12%
- solubility [16]: 100 µM (≈ 30.4 µg/mL)
- inhibition [17]: 28%
- inhibition [18]: 44%
- inhibition [19]: 45%
- remaining at 0.5 h [20]: 100%
- inhibition [21]: 93%
- inhibition [22]: 16%
- inhibition [23]: 11%
- inhibition [24]: 26%
- remaining at 0.5 h [25]: 100%
- inhibition [26]: 5%
- inhibition [27]: 49%
- inhibition [28]: 0%
- inhibition [29]: 25%
- inhibition [30]: 46%
- remaining at 1 h [31]: 1%
- inhibition [32]: 0%
- inhibition [33]: 1%
- inhibition [34]: 2%
- IC50 [35]: 0.559 µM
- inhibition [36]: 94%
- inhibition [37]: 0%
- inhibition [38]: 1%
- inhibition [39]: 39%
- inhibition [40]: 0%
- inhibition [41]: 8%
- inhibition [42]: 22%
- inhibition [43]: 41%
- inhibition [44]: 25%
- inhibition [45]: 0%
- inhibition [46]: 8%
- inhibition [47]: 5%
